According to ChEMBL document CHEMBL4732044, “Discovery of a promising agent IQZ23 for the treatment of obesity and related metabolic disorders” (Eur J Med Chem, 2020):
≈ marks a conversion by molar mass, not a printed value. Calls of active or inactive are those of the source. The calls are words filed in the database; no cut-off is given here.

Assays:
3T3-L1 [1] = test: Inhibition of mouse 3T3-L1 cells adipocyte differentiation assessed as reduction in adipogenic cocktail-induced C/EBPdelta mRNA expression after 24 hrs by RT-qPCR analysis; assay type: functional, cell-based; conditions: dose 0.01-1 µM
How it was run: (§1)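 Confluent 3T3-L1 preadipocytes received differentiation cocktail (0.5 mM IBMX, 100 ng/mL dexamethasone, 2 µg/mL insulin) with compound (0.01–1 µM; metformin 1 mM) for 24 h. mRNA was measured by SYBR Green RT-qPCR (30 cycles), normalized to β-actin, with the differentiated control set to 1. N = 4 independent experiments.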

[2] = Tmax in Sprague-Dawley rat at 5 mg/kg, po up to 24 hrs by LC-MS/MS analysis; assay type: ADME, organism-based; conditions: in vivo
How it was run: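 Male Sprague-Dawley rats (180-220 g, n = 3) were dosed intragastrically at 5 mg/kg in ethanol/saline (5:95); a separate iv arm received 2 mg/kg. Blood was drawn at 0, 30 min, 1, 2, 4, 8, 12 and 24 h and centrifuged to obtain plasma. Drug levels were measured by LC-MS/MS, and pharmacokinetic parameters were calculated from the concentration–time data.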

[3] = Effect on total AKT level in mouse C2C12 cells at 1 uM after 6 hrs by Western blot analysis; assay type: ADME, cell-based; conditions: c2c12, 6 h
[4] = Aqueous solubility in PBS buffer at pH 7.4 after 24 hrs; assay type: physicochemical
3T3-L1 [5] = test: Activation of AMPK pathway in mouse 3T3-L1 cells assessed as increase in number of mitochondria copy at 1 uM after 24 hrs by mito-tracker staining based Confocal microscopic method; conditions: filed as activator
How it was run: (§2)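 3T3-L1 cells grown in DMEM with 10% FBS at 37 °C and 5% CO2. After treatment, cells were stained for 30 min at 37 °C in the dark with 1 µM Mito-Tracker plus Hoechst 33342 (1:1000) and imaged by confocal microscopy (excitation 633 and 405 nm). Mitochondrial copy number was also taken as the mtDNA/nDNA ratio by PCR (cytochrome C versus 18S rRNA).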

[6] = Cmax in Sprague-Dawley rat at 5 mg/kg, po up to 24 hrs by LC-MS/MS analysis; assay type: ADME, organism-based; parameters: route oral, dose 5 mg/kg, time <=24; conditions: in vivo
How it was run: (§3)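 Male SD rats (180–220 g, n = 3) received compound in ethanol/saline (5:95), either intravenously at 2 mg/kg or intragastrically at 5 mg/kg. Plasma was sampled at 0, 0.5, 1, 2, 4, 8, 12 and 24 h. Concentrations were measured by LC-MS/MS, and PK parameters were calculated from the concentration–time data.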

3T3-L1 [7] = test: Inhibition of mouse 3T3-L1 cells adipocyte differentiation assessed as reduction in adipogenic cocktail-induced C/EBPbeta mRNA expression after 24 hrs by RT-qPCR analysis; assay type: functional, cell-based; conditions: dose 0.01-1 µM; how it was run: as §1
3T3-L1 [8] = test: Lipid lowering activity in mouse 3T3-L1 cells assessed as reduction in adipogenic cocktail-induced triglyceride levels at 1 uM incubated for 6 days by GPO-POD assay relative to control; assay type: functional; parameters: scale not given: the % may be the effect or the level left; conditions: time 6 day
How it was run: (§4)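 Confluent 3T3-L1 cells were treated from day 0 in cocktail (IBMX, dexamethasone, insulin) for 3 days, then re-dosed in insulin medium for 3 more days. For dose–response, concentrations were 0–10 µM (0.01, 0.1, 0.3, 1, 3, 10). On day 6, cells were lysed in 0.2% Triton X-100 and TG was measured by GPO-POD and normalized to BCA protein as % of control. EC50 was fitted from the dose–response. N = 4.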

[9] = target: RAC-alpha serine/threonine-protein kinase (Mus musculus) (UniProt P31750); test: Activation of AKT in mouse C2C12 cells assessed as AKT phosphorylation at […] 308 residue at 1 uM after 6 hrs by Western blot analysis; assay type: cell-based
How it was run: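 C2C12 myoblasts kept in DMEM with 10% FBS and 1% penicillin/streptomycin at 37 °C under 5% CO2.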

3T3-L1 [10] = test: Activation of AMPK pathway in mouse 3T3-L1 cells assessed as increase in oxygen consumption at 1 uM after 5 to 10 mins by XF-96 cell analyzer method; assay type: cell-based; conditions: filed as activator, time 5-10 min
How it was run: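 3T3-L1 cells seeded in quintuplicate at 5000 cells/well in an XF-96 plate. Equilibrated in assay medium at 37 °C for 30 min. Baseline OCR measured over 3–5 min, then compound injected to final concentration and OCR measured at set time points. Cell number counted at end.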

3T3-L1 [11] = test: Activation of AMPK pathway in mouse 3T3-L1 cells assessed as increase in number of mitochondria copy at 1 uM after 24 hrs in presence of compound C by mito-tracker staining based Confocal microscopic method; how it was run: as §2
[12] = Oral bioavailability in Sprague-Dawley rat at 5 mg/kg up to 24 hrs by LC-MS/MS analysis; assay type: ADME, organism-based; conditions: in vivo; how it was run: as §3
[13] = Stability in Sprague-Dawley rat liver microsomes assessed as rate constant […] up to 60 mins in presence of NADPH by LC-MS/MS analysis; assay type: ADME, Microsome
[14] = Half life in Sprague-Dawley rat liver microsomes assessed as rate constant […] up to 60 mins in presence of NADPH by LC-MS/MS analysis; assay type: ADME, Microsome
[15] = AUC(0 to infinity) in Sprague-Dawley rat at 5 mg/kg, po up to 24 hrs by LC-MS/MS analysis; assay type: ADME, organism-based; parameters: route oral, dose 5 mg/kg, time <=24; conditions: in vivo
How it was run: (§5)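 Male Sprague-Dawley rats (180-220 g, n = 3) were dosed intragastrically at 5 mg/kg in ethanol/saline (5:95). Plasma was collected at 0, 30 min, 1, 2, 4, 8, 12 and 24 h post-dose and quantified by LC-MS/MS. Pharmacokinetic parameters were derived from the plasma concentration-time profile.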

[16] = MRT(0 to infinity) in Sprague-Dawley rat at 5 mg/kg, po up to 24 hrs by LC-MS/MS analysis; assay type: ADME, organism-based; conditions: in vivo; how it was run: as §3
[17] = Intrinsic clearance in Sprague-Dawley rat liver microsomes assessed as rate constant […] up to 60 mins in presence of NADPH by LC-MS/MS analysis; assay type: ADME, Microsome; conditions: read-out: CLH
3T3-L1 [18] = test: Inhibition of mouse 3T3-L1 cells adipocyte differentiation assessed as reduction in adipogenic cocktail-induced C/EBPalpha mRNA expression after 24 hrs by RT-qPCR analysis; assay type: functional, cell-based; conditions: dose 0.01-1 µM; how it was run: as §1
[19] = AUC(0 to t) in Sprague-Dawley rat at 5 mg/kg, po up to 24 hrs by LC-MS/MS analysis; assay type: ADME, organism-based; parameters: route oral, dose 5 mg/kg, time <=24; conditions: in vivo; how it was run: as §5
3T3-L1 [20] = test: Activation of AMPK pathway in adipogenic cocktail-induced mouse 3T3-L1 cells assessed as increase in phosphorylation AMPKalpha at Thr172 residue at 0.01 to 1 uM after 24 hrs by Western blot analysis; assay type: cell-based; conditions: filed as activator, dose 0.01-1 µM
How it was run: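 Confluent 3T3-L1 pre-adipocytes exposed to adipogenic cocktail for 24 h with or without compound (0, 0.01, 0.1, 1 µM); DMSO vehicle. Lysates analysed by SDS-PAGE/Western blot for pAMPKα (Thr-172), normalized to actin, Ctrl set as 1. N = 4 independent experiments.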

3T3-L1 [21] = test: Lipid lowering activity in mouse 3T3-L1 cells assessed as reduction in adipogenic cocktail-induced triglyceride levels incubated for 6 days by GPO-POD assay; assay type: functional, cell-based; conditions: for EC50: 3T3-L1, 144 h; how it was run: as §4
[22] = Stability in Sprague-Dawley rat liver microsomes assessed as remaining compound […] up to 60 mins in presence of NADPH by LC-MS/MS analysis; assay type: ADME, Microsome; conditions: read-out: Stabilty

RAC-alpha serine/threonine-protein kinase (Mus musculus), sequence (P31750 whole entry): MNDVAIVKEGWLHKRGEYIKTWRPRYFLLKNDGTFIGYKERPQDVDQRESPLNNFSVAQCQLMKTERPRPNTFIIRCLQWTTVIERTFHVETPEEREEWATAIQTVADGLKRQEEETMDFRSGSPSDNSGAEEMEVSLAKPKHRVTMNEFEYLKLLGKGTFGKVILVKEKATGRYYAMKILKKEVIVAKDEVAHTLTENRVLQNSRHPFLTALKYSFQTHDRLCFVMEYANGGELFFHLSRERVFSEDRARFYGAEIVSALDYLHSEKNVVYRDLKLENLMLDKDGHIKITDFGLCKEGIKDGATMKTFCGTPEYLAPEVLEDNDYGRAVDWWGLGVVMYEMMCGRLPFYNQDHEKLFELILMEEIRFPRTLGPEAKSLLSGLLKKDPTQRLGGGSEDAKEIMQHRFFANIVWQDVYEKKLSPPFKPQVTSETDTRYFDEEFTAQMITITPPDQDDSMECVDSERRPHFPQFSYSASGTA

SMILES	inhibition (3T3-L1 [1])	Tmax [2]	Activity [3]	solubility at 24 h [4]	Activity (3T3-L1 [5])	Cmax [6]	inhibition (3T3-L1 [7])	Activity (3T3-L1 [8])	Activity [9]	Activity (3T3-L1 [10])	Activity (3T3-L1 [11])	bioavailability [12]	k el at 1 h [13]	half-life [14]	AUC(0-inf) [15]	MRT inf [16]	microsomal CLint [17]	inhibition (3T3-L1 [18])	AUC(0-t) at 24 h [19]	Activity (3T3-L1 [20])	other results
CN(C)CCCNc1nc(-c2[nH]c3ccccc3c2C=O)nc2ccccc12	Dose-dependent effect	4.7 h	Non-Toxic	41.1 µg/mL (≈ 110 µM)	Active	23.8 ng/mL	Dose-dependent effect	79.2%	inactive	Active	inactive	43.8%	8.83e-05 s⁻¹	2.18 h	294 ng·h/mL	9.62 h	6.3 µL/min/mg	Dose-dependent effect	247 ng·h/mL	Active	EC50 (3T3-L1 [21]): 91 nM; remaining at 1 h [22]: 71%
COc1ccc2[nH]c(-c3nc(NCCCCN4CCCC4)c4ccccc4n3)c(C=O)c2c1	Dose-dependent effect	4 h	Non-Toxic	73.3 µg/mL (≈ 165 µM)	Active	37.1 ng/mL	Dose-dependent effect	>=50%	inactive	Active	inactive	48.6%	6.17e-05 s⁻¹	3.12 h	384 ng·h/mL	7.5 h	3.7 µL/min/mg	Dose-dependent effect	374 ng·h/mL	Active	EC50 (3T3-L1 [21]): 33 nM; Activity (3T3-L1 [21]; dose 1-5 µM, time 6.0 day): Dose-dependent effect; remaining at 1 h [22]: 80.7%
